Published values from different studies.
BCHE: Cholinesterase (BCHE, Homo sapiens, UniProt P06276)

Compound | target | test | setting | measurement | result
Nc1ncc(-c2nc(N3CCOCC3)nc(N3CCOCC3)n2)c(C(F)F)n1 | Peripheral plasma membrane protein CASK (CASK, Homo sapiens, UniProt O14936) | binding, competition with immobilised ligand | 10 µM | remaining binding | 77%
COc1ncccc1-c1cnn2ccc(N3CCN(C(=O)OC(C)C)CC3)nc12 | Dual specificity mitogen-activated protein kinase kinase 5 (MAP2K5, Homo sapiens, UniProt Q13163) | binding, competition with immobilised ligand | 1 µM | remaining binding | 65%
CCN(CC)CCCC[C@H](NC(=O)[C@H](CC(C)C)NC(=O)[C@H](C)NC(=O)[C@H](Cc1ccccc1)NC(=O)c1ccc(C(C)(C)C)cc1)C(=O)N[C@@H](CO)C(=O)OC | Chromatin remodeling regulator CECR2 (CECR2, Homo sapiens, UniProt Q9BXF3) | thermal stability, DSF | 25 µM | ΔTm | 0.58 °C
C=CCn1c2cc(OC(=O)CCCCN3CCN(Cc4cccc(C(F)(F)F)c4)CC3)ccc2c2ccnc(C)c21 | BCHE | enzyme activity, inhibitor, Ellman | 1 µM | inhibition | 40.2%
Cc1nn(C)cc1-c1nc2c(N3CCN(Cc4ccc(Cl)cc4)CC3)c(Cl)cnc2[nH]1 | Interferon-induced, double-stranded RNA-activated protein kinase (EIF2AK2, Homo sapiens, UniProt P19525) | binding, competition with immobilised ligand | 1 µM | remaining binding | 95%
C#Cc1n[nH]c2c(-c3cn(C(C)c4ccccn4)c(=O)[nH]c3=O)cc(F)cc12 (centres unmarked) | Fibroblast growth factor receptor 1 (FGFR1, Homo sapiens, UniProt P11362, V561M) | enzyme activity, inhibitor | 1 µM | inhibition | 11.4%
C=CCn1c2cc(OC(=O)CCN3CCN(Cc4ccccc4)CC3)ccc2c2ccnc(C)c21 | BCHE | enzyme activity, inhibitor, Ellman | 1 µM | inhibition | 29.9%
NC(=O)c1cccc(-c2cccc(OC(=O)NC3CCCCC3)c2)c1 | Cocaine esterase (CES2, Homo sapiens, UniProt O00748) | enzyme activity, inhibitor | pH 7.4 | kinact/KI | 3900 M⁻¹ s⁻¹
